Rows were chosen to be rich in hits. Some 2.5% of all compounds tested hit in one or more screens of this group.
TRPC4 agonist: opens the mouse TRPC4 cation channel; Q9QUQ5; HEK293 TRPC4beta/mu-opioid, Fluo4 calcium fluorescence; stronger effect = higher value; B-score at 10 µM; hit rate 0.49% among 310,000;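 active = B-score above 5 SD of library B-scores, and initial fluorescence ratio not above library mean plus 5 SD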;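 note: positive B-score marks a calcium rise read as TRPC4 activation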
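Assay system: HEK293 cells stably co-expressing mouse TRPC4beta and mu-opioid receptor / Timing: Fluo4 dye loading 45 min at room temperature, 110 s recording / Signal: Fluo4 calcium-sensitive dye fluorescence, kinetic, 1 Hz baseline / Read-out: integrated baseline-normalised fluorescence ratio, converted to per-well B score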
TRPC4 PAM: allosteric potentiators of mouse TRPC4 channel; Q9QUQ5; HEK293 TRPC4beta/mu-opioid, DAMGO EC20, Fluo-4 Ca2+ flux; stronger effect = higher value; B-score at 10 µM; hit rate 0.42% among 310,000; AID 2227;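 active = B-score of calcium response area above 5 SD of library B-scores, with initial fluorescence ratio within 5 SD of library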;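 note: B-score of integrated fluorescence ratio over time as area under calcium response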
TRPC4 inh: inhibitors of mouse TRPC4 channel. AID 2247. HEK293 TRPC4beta/mu-opioid, DAMGO-evoked Fluo4 calcium flux; stronger effect = lower value. hit rate 0.39% among 300,000. B-score at 10 µM. Q9QUQ5;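 active = B-score over 3 SD under the library average, no early fluorescence shift, positive overall ratio signal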
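Assay system: Stable TRPC4beta/mu-opioid receptor HEK293 cells | Reagent: DAMGO in two steps, submaximal then maximal | Compound dosing: Single concentration per test compound | Signal: Fluo4 Ca2+ flux fluorescence | Evaluation: Per-well B score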
TRPC6 inhibitor: mouse TRPC6 channel inhibition; Q61143; HEK293-TRPC6, membrane potential dye, ACh-evoked depolarization; stronger effect = lower value; B-score at 10 µM; hit rate 1.1% among 310,000;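 active = B-score under library mean minus 3 SD, initial fluorescence not abnormally high, positive integrated signal ratio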;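 note: B-score derived from integrated fluorescence ratio over the kinetic read; more negative B-score means stronger inhibition of depolarization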
Platelet DG rel: modulates dense granule release in human platelets; human platelet-rich plasma, SFLLRN dense granule ATP release, luminescence; inhibition, %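 (compounds screened at 7.5 µM in platelet-rich plasma)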; hit rate 0.22% among 300,000; AID 1663;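 active = mean replicate score, as percent of positive control, at or above 50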
TRPC6 activator: activates the mouse TRPC6 cation channel | HEK293-TRPC6 membrane potential dye fluorescence; stronger effect = higher value | B-score at 10 µM | hit rate 0.13% among 310,000 | AID 2550;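 active = B-score of the integrated fluorescence ratio above library mean plus 3 SD, and starting fluorescence ratio within library mean plus 5 SD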;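 note: higher score means more depolarization so channel activation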
TRPC4 sel inh 2: second check of whether TRPC6 inhibitors also affect mouse TRPC4; HEK293 TRPC4/MOR, membrane potential dye fluorescence; channel activated by saturating DAMGO dose; shares compounds with TRPC6 inhibitor; AID 2776; inhibition, % at 10 µM; hit rate 42% among 920;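 active = compounds whose fluorescence signal differed from control wells by over 3 SD, either direction, in both duplicate plates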
TRPC4 spec: selectivity of TRPC6 inhibitors: effect on mouse TRPC4. shares compounds with TRPC6 inhibitor. HEK293 TRPC4/mu-opioid, membrane potential fluorescence. activity change, negative = inhibition, % at 10 µM. hit rate 61% among 920;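 active = rise or fall in signal beyond 3 SD of buffer-only wells in both replicate plates, either sign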;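 note: integrated kinetic ratio of fluorescence range over baseline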
HEK293 MPD ctr 2-1: parental HEK293 nonspecific activity of TRPC6 inhibitors, second screen | hit rate 31% among 920 | parental HEK293 membrane potential dye fluorescence; maximal acetylcholine challenge after compound addition | AID 2779 | signal change vs control, % at 10 µM | shares compounds with TRPC6 inhibitor;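 active = membrane potential signal moving either way by over 3 SD of the maximum-effect control, in both duplicate plates, meaning non-specific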
HEK293 MPD ctr-1: checks TRPC6 inhibitor effects in parental HEK293 cells; hit rate 60% among 920; AID 2780; parental HEK293 membrane potential dye fluorescence; membrane potential signal change, % at 10 µM; shares compounds with TRPC6 inhibitor;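 active = membrane potential signal shifting up or down by more than 3 SD of buffer-only wells, on both duplicate plates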
HEK293 MPD ctr-2: parental HEK293 nonspecific activity of TRPC6 modulators; shares compounds with TRPC6 inhibitor; membrane potential dye fluorescence; membrane potential signal change, % at 10 µM; hit rate 51% among 2,400; AID 488924;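 active = membrane potential signal moves up or down beyond 5 SD from buffer-only wells, on both duplicate plates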
HEK293 MPD ctr 2-2: second counter-screen for TRPC6 modulators: effect in parental HEK293 cells | shares compounds with TRPC6 inhibitor | membrane potential dye fluorescence; after compound, maximal acetylcholine stimulation | inhibition, % at 10 µM | hit rate 14% among 2,400 | AID 488926;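 active = membrane potential signal drops by more than 5 SD from the mean control signal, in both duplicate plates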;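 note: plate controls were acetylcholine ECmax control wells for no effect and buffer only wells for full effect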
TRPC4 ctr mod: selectivity of TRPC6 modulators against mouse TRPC4. hit rate 69% among 2,400. HEK293 TRPC4/mu-opioid, membrane potential fluorescence. shares compounds with TRPC6 inhibitor. percent change from control (negative = decrease, positive = increase), % at 10 µM;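 active = membrane potential signal moved up or down beyond 5 SD of buffer control wells, in both duplicate plates, actives on both sides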;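 note: plate controls were assay buffer wells for no effect and DAMGO maximal-effect wells for full effect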
TRPC4/MOR inh 2: mouse TRPC4 off-target activity of TRPC6 modulators, second screen | shares compounds with TRPC6 inhibitor | HEK293 TRPC4/mu-opioid, membrane potential dye fluorescence; stimulated with maximal-effect DAMGO | inhibition, % at 10 µM | hit rate 55% among 2,400 | AID 488928;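 active = drop in membrane potential signal beyond 5 SD of the control wells in both duplicate plates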;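 note: TRPC4 counter screen for TRPC6 hits run under conditions tuned for TRPC6 not TRPC4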
TRPC6 block conf: confirmation of mouse TRPC6 inhibitors | shares compounds with TRPC6 inhibitor | HEK293-TRPC6, membrane potential dye, ACh-evoked depolarization | inhibition, % at 10 µM | hit rate 43% among 3,300 | AID 488960;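 active = fluorescence ratio falls more than 5 SD below the full-stimulation control mean, in both duplicate runs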;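 note: integrated fluorescence ratio of peak minus minimum over baseline after agonist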
TRPC6 act confirm: mouse TRPC6 activator confirmation. activation, % at 10 µM. shares compounds with TRPC6 inhibitor. hit rate 11% among 2,800. HEK293-TRPC6 membrane potential dye fluorescence, FDSS;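 active = ratio signal rise beyond 5 SD above unstimulated control wells' mean, seen in both duplicate runs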;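 note: plate controls were buffer EC0 wells for no effect and acetylcholine ECmax response for full effect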
An asterisk follows results filed as active; i = inactive; nt = not tested or not shown.

SMILES | TRPC4 agonist | TRPC4 PAM | TRPC4 inh | TRPC6 inhibitor | Platelet DG rel | TRPC6 activator | HEK293 MPD ctr-2 | HEK293 MPD ctr 2-2 | TRPC4 ctr mod | TRPC4/MOR inh 2 | TRPC6 block conf | TRPC6 act confirm | others
Cc1ccc(CN2CCN(Cc3nc4ccccc4nc3C)CC2CCO)cc1 (stereo unspecified) | i | i | i | i | -2.7 | i | nt | nt | nt | nt | nt | nt
Cc1cc(N2CCC(N(C)C3CCCC3)CC2)nc2cc(O)ccc12 | i | i | i | -6.73* | 1.8 | i | -281.5%* | i | -54.0%* | 47.0%* | 43.0%* | i
C=COCCNC(=S)N1CCOCCOCCN(C(=S)NCCOC=C)CCOCC1 | i | i | i | -4.99* | -3.3 | i | i | i | i | 39.5%* | i | i
Cc1cccc(NC(=O)CSc2nc3nc(C)cc(C)c3c(=O)[nH]2)c1 | i | i | i | -6.87* | 0.3 | i | nt | nt | nt | nt | i | i | TRPC4 sel inh 2=i;TRPC4 spec=i;HEK293 MPD ctr 2-1=i;HEK293 MPD ctr-1=i
Cn1cc(Br)c(-c2cccc(NC(=O)CC(C)(C)CC(=O)O)c2)n1 | i | i | i | i | -5.5 | i | nt | nt | nt | nt | nt | nt
COc1ccc(Cl)cc1C(=O)CSc1nc(N)cc(N)n1 | i | i | i | -8.54* | 8.6 | 12.6* | i | i | i | i | 71.5%* | 173.0%*
CC(C)c1cc(-c2n[nH]c(=S)n2Cc2ccccc2)cs1 | i | i | i | -15.8* | 4.2 | i | i | i | 8.5%* | i | i | i
Cc1nc(N2CCOCC2)c2c3c(sc2n1)CCC3 | i | i | i | i | -2.2 | i | nt | nt | nt | nt | nt | nt
Cc1oc2c(C)c3oc(=O)c(CCC(=O)NCCCn4ccnc4)c(C)c3cc2c1C | i | i | i | i | 3.1 | i | nt | nt | nt | nt | nt | nt
Cc1noc(C)c1CSCC(=O)NCCN1C(=O)S/C(=C\c2ccccc2F)C1=O | i | i | i | i | -5.1 | i | nt | nt | nt | nt | nt | nt
Cc1ccc2nc(C)c3c(c2c1)SCC3 | i | i | i | -5.16* | -2.3 | i | -170.0%* | i | -36.5%* | 37.5%* | i | i
OC(CN1CCN(Cc2ccc3c(c2)OCO3)CC1)c1c[nH]c2ccccc12 (stereo unspecified) | i | i | i | i | -4.2 | i | nt | nt | nt | nt | nt | nt
CC(Oc1ccc(F)cc1Br)c1nc2ccccc2c(=O)[nH]1 (stereo unspecified) | i | i | i | i | -29.9 | i | nt | nt | nt | nt | nt | nt
COc1ccccc1Nc1nc(N)nc(CSC(=S)N2CCCCC2)n1 | i | i | i | -9.54* | 3.5 | 11.5* | i | i | i | i | i | i
CN(C)S(=O)(=O)c1ccc(N2CCCC2)c(C(=O)OCC(=O)N2CCN(c3ccccc3)CC2)c1 | i | i | i | i | -20.3 | i | nt | nt | nt | nt | nt | nt
O=C(NCC1CCN(c2ccc(S(=O)(=O)N3CCOCC3)cc2)CC1)c1ccc(Cl)cc1 | i | i | i | -5.55* | -0.8 | i | i | i | i | i | 52.5%* | i
NC(=O)c1c(NC(=O)CN2CCN(S(=O)(=O)c3ccccc3)CC2)sc2c1CCC2 | i | i | i | i | -24.7 | i | nt | nt | nt | nt | nt | nt
CC(C)(C)c1ccc(NC(=O)c2ccsc2)cc1 | i | i | i | i | 22.7 | i | nt | nt | nt | nt | nt | nt
O=c1[nH]c(-c2ccccc2)c(-c2ccccc2)nc1[N+](=O)[O-] | i | i | i | i | 21.8 | 11.7* | i | i | 16.5%* | i | i | 47.5%*
COc1ccc(Nc2ccnc3ccccc23)cc1 | i | i | i | -8.46* | -5.4 | i | nt | nt | nt | nt | 53.8%* | i | TRPC4 sel inh 2=54.5%*;TRPC4 spec=-24.7%*;HEK293 MPD ctr 2-1=i;HEK293 MPD ctr-1=-284.0%*
CCCCCCN1C=CC=C/C1=C/C=C(C#N)C#N | i | i | i | i | -8.2 | 25.8* | 370.5%* | i | 101.5%* | i | i | 117.5%*
COc1ccc(NC(=S)N(CCCN2CCN(C)CC2)Cc2cccs2)cc1 | i | i | i | i | -12.2 | i | nt | nt | nt | nt | nt | nt
CCN(CC)CCCNc1nc2cc(OC)c(OC)cc2c2nc(-c3cccnc3)nn12 | i | i | i | -7.97* | 0.5 | i | nt | nt | nt | nt | 76.7%* | i | TRPC4 sel inh 2=65.0%*;TRPC4 spec=-29.5%*;HEK293 MPD ctr 2-1=-68.5%*;HEK293 MPD ctr-1=-446.0%*
CCC(C)[C@H](NC(=O)NC(C)C)C(=O)O (stereo partly specified) | i | i | i | i | -48.9 | i | nt | nt | nt | nt | nt | nt
Cc1ccc2[nH]c(CSc3ccccc3)cc(=O)c2c1 | i | i | i | i | -4.3 | i | nt | nt | nt | nt | nt | nt
CN1CCN(c2nc(-c3cccc([N+](=O)[O-])c3)nc3ccccc23)CC1 | i | i | i | -6.13* | -1.6 | i | -206.5%* | i | -43.0%* | 63.0%* | 54.0%* | i
CCOC(=O)c1cn(CC)c2ccc(Br)cc2c1=O | i | i | i | -5.97* | 2.6 | i | -106.0%* | i | -16.5%* | i | i | i

Compound activity from PubChem.
